From ChEMBL document CHEMBL4118275, “Synthesis of coumarin derivatives and their cytoprotective effects on t-BHP-induced oxidative damage in HepG2 cells” (Bioorg Med Chem Lett, 2018)
Active and inactive are the calls of the source. The calls are words filed in the database; no cut-off is given here.

Assays:
[1] = test system: HepG2; assay: Cytotoxicity against human HepG2 cells at 10 uM; type: cell-based; details: hepg2, 10 µM
[2] = test system: HepG2; assay: Cytoprotective activity against 100 uM t-BHP-induced oxidative stress in human HepG2 cells assessed as cell viability preincubated for 1 hr followed by t-BHP addition measured after 3 hrs by CCK-8 assay (reference value: 22%); type: functional
[3] = test system: HepG2; assay: Cytoprotective activity against 1 mM t-BHP-induced oxidative stress in human HepG2 cells assessed as cell viability preincubated for 1 hr followed by t-BHP addition measured after 3 hrs by CCK-8 assay; type: functional
[4] = test system: HepG2; assay: Cytoprotective activity against 100 uM t-BHP-induced cell damage in human HepG2 cells assessed as increase in mitochondrial membrane potential preincubated for 1 hr followed by t-BHP addition measured after 3 hrs by rhodamine 123 staining based fluorescence microscopy; type: functional
Method in brief: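 HepG2 cells were pretreated with sample, then exposed to 100 μM t-BHP and stained with Rhodamine 123. Mitochondrial membrane potential was judged from fluorescence microscopy images against untreated control and t-BHP-only cells.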

[5] = Antioxidant activity assessed as DPPH radical scavenging activity measured after 30 mins; type: functional
Method in brief: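 DPPH radical scavenging was measured, and activity is given as EC50 in μM.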

SMILES	Activity [1]	Activity [2]	Activity [3]	Activity [4]	EC50 [5]
CC(C)(OC(=O)/C=C/c1ccc(O)cc1)C1Cc2c(ccc3ccc(=O)oc23)O1 (stereo not given)	Non-Toxic	inactive	–	–	–
COc1ccc(/C=C/C(=O)OC2Cc3c(ccc4ccc(=O)oc34)OC2(C)C)cc1OC (stereo not given)	Non-Toxic	inactive	–	–	–
CC1(C)Oc2cc3oc(=O)ccc3cc2CC1O (stereo not given)	Non-Toxic	inactive	–	–	–
CC(C)(O)C1Cc2c(ccc3ccc(=O)oc23)O1 (stereo not given)	Non-Toxic	inactive	–	–	–
CC1(C)Oc2ccc3ccc(=O)oc3c2CC1O (stereo not given) [LOMATIN]	Non-Toxic	inactive	–	–	–
CC(C)(OC(=O)/C=C/c1ccc(O)cc1)C1Cc2cc3ccc(=O)oc3cc2O1 (stereo not given)	Non-Toxic	inactive	–	–	–
CC1(C)Oc2ccc3ccc(=O)oc3c2CC1OC(=O)/C=C/c1ccc(O)c(O)c1 (stereo not given)	Non-Toxic	86%	39%	Active	3060 nM
O=c1c(O)c(-c2ccc(O)c(O)c2)oc2cc(O)cc(O)c12 [QUERCETIN]	–	62%	–	–	170 nM
CC1(C)Oc2cc3oc(=O)ccc3cc2CC1OC(=O)/C=C/c1ccc(O)cc1 (stereo not given)	Non-Toxic	inactive	–	–	–
COc1ccc(/C=C/C(=O)OC2Cc3c(ccc4ccc(=O)oc34)OC2(C)C)cc1 (stereo not given)	Non-Toxic	inactive	–	–	–
COC(=O)/C=C/c1ccc(O)c(O)c1 [METHYLCAFFEATE]	–	31%	–	–	1500 nM
COc1cc(/C=C/C(=O)OC2Cc3c(ccc4ccc(=O)oc34)OC2(C)C)cc(OC)c1OC (stereo not given)	Non-Toxic	inactive	–	–	–
COc1cc(/C=C/C(=O)OC2Cc3c(ccc4ccc(=O)oc34)OC2(C)C)ccc1O (stereo not given)	Non-Toxic	inactive	–	–	–
CC1(C)Oc2ccc3ccc(=O)oc3c2CC1OC(=O)/C=C/c1ccc(O)cc1 (stereo not given)	Non-Toxic	inactive	–	–	–
CC(C)(O)C1Cc2cc3ccc(=O)oc3cc2O1 (stereo not given)	Non-Toxic	inactive	–	–	–
CC1(C)Oc2ccc3ccc(=O)oc3c2CC1OC(=O)/C=C/c1ccccc1 (stereo not given)	Non-Toxic	inactive	–	–	–
